Experimental data from ChEMBL document CHEMBL3826885, “Similarities and differences in affinity and binding modes of tricyclic pyrimido- and pyrazinoxanthines at human and rat adenosine receptors” (Bioorg Med Chem, 2016).
Values after ≈ are worked out from the molar mass of the structure shown.

Key:
[1] = target: T1, Adenosine receptor A2a (Homo sapiens, UniProt P29274); test: Antagonist activity at human adenosine receptor A2a expressed in CHO cell membranes assessed as inhibition of NECA-induced cAMP accumulation incubated for 15 mins in presence of [3H]cAMP by liquid scintillation counting; assay type: functional
T1 sequence (P29274 whole entry): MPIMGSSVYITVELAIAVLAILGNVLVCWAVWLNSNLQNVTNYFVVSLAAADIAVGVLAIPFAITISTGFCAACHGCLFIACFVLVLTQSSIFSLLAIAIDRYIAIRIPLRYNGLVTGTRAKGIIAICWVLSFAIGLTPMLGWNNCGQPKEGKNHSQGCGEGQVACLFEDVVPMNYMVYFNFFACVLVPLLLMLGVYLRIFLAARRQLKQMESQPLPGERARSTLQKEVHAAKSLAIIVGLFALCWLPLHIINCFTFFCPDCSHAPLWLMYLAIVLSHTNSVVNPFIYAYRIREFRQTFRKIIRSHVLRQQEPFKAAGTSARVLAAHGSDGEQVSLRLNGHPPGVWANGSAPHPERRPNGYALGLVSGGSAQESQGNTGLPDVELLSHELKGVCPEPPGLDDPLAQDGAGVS
Procedure, shortened: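 Stably transfected CHO cells (human A2A or A2B) grown in DMEM-F12 with 10% FCS at 37 °C, 5% CO2. The cells were seeded at 200,000/well, washed after 24 h and held 2 h in HBSS (pH 7.3) with 1 U/ml adenosine deaminase. Ro20-1724 was added to 40 µM final for 15 min, then NECA dilutions ± one fixed test concentration in 2.5% DMSO, in duplicate.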

[2] = target: T2, Adenosine receptor A1 (Rattus norvegicus, UniProt P25099); test: Displacement of [3H]CCPA from adenosine receptor A1 in rat brain cortical membranes; assay type: cell membranes
T2 sequence (P25099 whole entry): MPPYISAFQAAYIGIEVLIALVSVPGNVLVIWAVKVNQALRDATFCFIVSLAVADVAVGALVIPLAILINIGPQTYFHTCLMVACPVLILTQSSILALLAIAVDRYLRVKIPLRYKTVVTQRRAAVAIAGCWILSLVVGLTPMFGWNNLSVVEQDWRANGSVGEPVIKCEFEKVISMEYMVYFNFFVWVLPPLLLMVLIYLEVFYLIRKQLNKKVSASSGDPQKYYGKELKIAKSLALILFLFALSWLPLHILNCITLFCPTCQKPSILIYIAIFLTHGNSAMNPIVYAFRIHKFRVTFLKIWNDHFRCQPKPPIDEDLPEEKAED
Procedure, shortened: (§1)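 Native rat receptors: A1 in brain cortical membranes with [3H]CCPA, A2A in brain striatal membranes, from frozen unstripped rat brains. Compounds were first screened at a single high concentration in three independent experiments.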

[3] = target: T3, Adenosine receptor A1 (Rattus norvegicus) (UniProt P25099); test: Displacement of [3H]CCPA from adenosine receptor A1 in rat brain cortical membranes at 1 uM; assay type: cell membranes
T3 sequence (whole entry): T2 sequence (P25099 whole entry)
Procedure, shortened: as §1, with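 “experiments. Active compounds then had full inhibition curves over at least 3 orders of magnitude of concentration.” for “experiments.”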

[4] = target: Adenosine receptor A2a (Rattus norvegicus, UniProt P30543); test: Displacement of [3H]MSX2 from adenosine receptor A2a in rat brain striatal membranes; assay type: cell membranes, Membrane
Sequence of Adenosine receptor A2a (Rattus norvegicus, UniProt P30543) (P30543 whole entry): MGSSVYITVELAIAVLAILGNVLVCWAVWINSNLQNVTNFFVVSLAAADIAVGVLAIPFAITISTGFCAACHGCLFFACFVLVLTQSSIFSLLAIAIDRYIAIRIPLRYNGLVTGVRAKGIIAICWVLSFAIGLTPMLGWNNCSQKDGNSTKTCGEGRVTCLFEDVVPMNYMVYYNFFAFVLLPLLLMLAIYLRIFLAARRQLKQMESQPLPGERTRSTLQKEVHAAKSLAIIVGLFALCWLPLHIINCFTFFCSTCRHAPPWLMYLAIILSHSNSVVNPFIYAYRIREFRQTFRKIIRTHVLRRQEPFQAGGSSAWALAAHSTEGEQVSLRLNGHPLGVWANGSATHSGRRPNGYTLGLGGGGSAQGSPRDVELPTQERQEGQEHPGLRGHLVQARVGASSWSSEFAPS
Procedure, shortened: as §1, with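 “experiments. Active compounds then had full inhibition curves over at least 3 orders of magnitude of concentration.” for “experiments.”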

[5] = target: Adenosine receptor A2a (Rattus norvegicus) (UniProt P30543); test: Displacement of [3H]MSX2 from Adenosine receptor A2a in rat brain striatal membranes at 1 uM; assay type: cell membranes; settings: Membrane
Sequence of Adenosine receptor A2a (Rattus norvegicus) (P30543 whole entry): as above
Procedure, shortened: as §1, with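 “experiments. Active compounds then had full inhibition curves over at least 3 orders of magnitude of concentration.” for “experiments.”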

[6] = target: T4, Adenosine receptor A2b (Rattus norvegicus, UniProt P29276); test: Displacement of [3H]PSB-603 from recombinant rat adenosine receptor A2b expressed in CHO cell membranes
T4 sequence (P29276 whole entry): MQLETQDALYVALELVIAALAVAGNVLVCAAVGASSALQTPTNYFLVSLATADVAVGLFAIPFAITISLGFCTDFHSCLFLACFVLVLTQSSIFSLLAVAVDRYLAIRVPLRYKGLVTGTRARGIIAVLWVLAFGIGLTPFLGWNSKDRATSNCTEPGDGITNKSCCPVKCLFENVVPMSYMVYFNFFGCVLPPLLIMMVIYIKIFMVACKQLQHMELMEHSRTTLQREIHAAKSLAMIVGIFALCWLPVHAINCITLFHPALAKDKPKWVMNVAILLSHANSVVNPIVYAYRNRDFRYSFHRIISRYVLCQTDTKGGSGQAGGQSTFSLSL
Procedure, shortened: (§2)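 Membranes came from CHO cells expressing recombinant receptors (human A1, A2A, A2B, A3; rat A2B, A3). Radioligands were [3H]CCPA for A1 and [3H]PSB-11 or [3H]NECA for A3. A single high concentration was screened first, in three experiments for A1/A2A and two for A2B/A3.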

[7] = target: T5, Adenosine receptor A2b (Rattus norvegicus) (UniProt P29276); test: Displacement of [3H]PSB-603 from recombinant rat adenosine receptor A2b expressed in CHO cell membranes at 1 uM
T5 sequence (whole entry): T4 sequence (P29276 whole entry)
Procedure, shortened: as §2, with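 “A2B/A3. Full inhibition curves spanning at least 3 log units were run for potent compounds.” for “A2B/A3.”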

[8] = target: T6, Adenosine receptor A3 (Rattus norvegicus, UniProt P28647); test: Displacement of [3H]NECA from recombinant rat adenosine receptor A3 expressed in CHO cell membranes; procedure, shortened: as §2
T6 sequence (P28647 whole entry): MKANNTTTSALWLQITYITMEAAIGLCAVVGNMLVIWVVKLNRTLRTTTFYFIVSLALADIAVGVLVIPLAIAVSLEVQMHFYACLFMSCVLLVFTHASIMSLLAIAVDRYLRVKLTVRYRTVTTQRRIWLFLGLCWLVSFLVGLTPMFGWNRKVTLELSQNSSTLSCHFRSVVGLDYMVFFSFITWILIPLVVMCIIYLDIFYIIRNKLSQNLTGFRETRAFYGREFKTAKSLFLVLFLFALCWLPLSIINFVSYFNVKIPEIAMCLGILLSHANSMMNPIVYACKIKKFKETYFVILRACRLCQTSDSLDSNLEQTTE

[9] = target: T7, Adenosine receptor A3 (Rattus norvegicus) (UniProt P28647); test: Displacement of [3H]NECA from recombinant rat adenosine receptor A3 expressed in CHO cell membranes at 1 uM
T7 sequence (whole entry): T6 sequence (P28647 whole entry)
Procedure, shortened: as §2, with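 “A2B/A3. Full inhibition curves spanning at least 3 log units were run for potent compounds.” for “A2B/A3.”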

[10] = target: T8, Adenosine receptor A1 (Homo sapiens, UniProt P30542); test: Displacement of [3H]CCPA from recombinant human adenosine receptor A1 expressed in CHO cell membranes
T8 sequence (P30542 whole entry): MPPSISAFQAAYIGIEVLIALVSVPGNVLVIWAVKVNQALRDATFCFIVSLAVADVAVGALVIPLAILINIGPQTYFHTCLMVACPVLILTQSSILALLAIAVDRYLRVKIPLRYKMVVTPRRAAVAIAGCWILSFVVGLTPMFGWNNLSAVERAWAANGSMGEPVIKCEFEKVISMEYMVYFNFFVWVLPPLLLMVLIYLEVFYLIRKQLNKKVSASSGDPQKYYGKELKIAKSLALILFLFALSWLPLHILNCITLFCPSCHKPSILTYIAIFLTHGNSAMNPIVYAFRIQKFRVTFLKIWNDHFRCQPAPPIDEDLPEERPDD
Procedure, shortened: as §2, with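 “A2B/A3. Full inhibition curves spanning at least 3 log units were run for potent compounds.” for “A2B/A3.”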

[11] = target: T9, Adenosine receptor A1 (Homo sapiens) (UniProt P30542); test: Displacement of [3H]CCPA from recombinant human adenosine receptor A1 expressed in CHO cell membranes at 1 uM
T9 sequence (whole entry): T8 sequence (P30542 whole entry)
Procedure, shortened: as §2, with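 “A2B/A3. Full inhibition curves spanning at least 3 log units were run for potent compounds.” for “A2B/A3.”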

[12] = target: T1, Adenosine receptor A2a; test: Displacement of [3H]MSX2 from recombinant human adenosine receptor A2a expressed in CHO cell membranes
Procedure, shortened: as §2, with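 “A2B/A3. Full inhibition curves spanning at least 3 log units were run for potent compounds.” for “A2B/A3.”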

[13] = target: T1, Adenosine receptor A2a; test: Displacement of [3H]MSX2 from recombinant human adenosine receptor A2a expressed in CHO cell membranes at 1 uM
Procedure, shortened: as §2, with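 “A2B/A3. Full inhibition curves spanning at least 3 log units were run for potent compounds.” for “A2B/A3.”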

[14] = target: T10, Adenosine receptor A2b (Homo sapiens, UniProt P29275); test: Displacement of [3H]PSB-603 from recombinant human adenosine receptor A2b expressed in CHO cell membranes; procedure, shortened: as §2
T10 sequence (P29275 whole entry): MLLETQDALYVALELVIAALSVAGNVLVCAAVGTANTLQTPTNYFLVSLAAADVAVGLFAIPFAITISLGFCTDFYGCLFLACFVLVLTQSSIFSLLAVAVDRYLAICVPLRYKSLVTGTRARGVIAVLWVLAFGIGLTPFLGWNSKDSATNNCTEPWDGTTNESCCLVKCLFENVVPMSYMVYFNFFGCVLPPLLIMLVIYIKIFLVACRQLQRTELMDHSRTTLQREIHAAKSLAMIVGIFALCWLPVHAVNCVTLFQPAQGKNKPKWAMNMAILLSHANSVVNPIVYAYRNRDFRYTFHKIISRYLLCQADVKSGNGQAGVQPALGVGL

[15] = target: T11, Adenosine receptor A2b (Homo sapiens) (UniProt P29275); test: Displacement of [3H]PSB-603 from recombinant human adenosine receptor A2b expressed in CHO cell membranes at 1 uM
T11 sequence (whole entry): T10 sequence (P29275 whole entry)
Procedure, shortened: as §2, with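 “A2B/A3. Full inhibition curves spanning at least 3 log units were run for potent compounds.” for “A2B/A3.”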

[16] = target: T12, Adenosine receptor A3 (Homo sapiens) (UniProt P0DMS8); test: Displacement of [3H]PSB11 from recombinant human adenosine receptor A3 expressed in CHO cell membranes at 1 uM
T12 sequence (whole entry): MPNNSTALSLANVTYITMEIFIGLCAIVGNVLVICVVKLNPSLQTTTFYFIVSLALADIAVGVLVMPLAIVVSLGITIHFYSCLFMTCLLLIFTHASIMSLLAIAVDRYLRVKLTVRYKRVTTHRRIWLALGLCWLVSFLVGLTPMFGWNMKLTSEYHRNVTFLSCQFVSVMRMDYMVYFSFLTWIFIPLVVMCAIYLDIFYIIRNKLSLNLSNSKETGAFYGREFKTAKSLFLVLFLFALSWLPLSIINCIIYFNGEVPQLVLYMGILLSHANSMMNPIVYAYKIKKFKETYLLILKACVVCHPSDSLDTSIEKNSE
Procedure, shortened: as §2, with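 “A2B/A3. Full inhibition curves spanning at least 3 log units were run for potent compounds.” for “A2B/A3.”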

[17] = target: T13, Adenosine receptor A3 (Homo sapiens, UniProt P0DMS8); test: Displacement of [3H]PSB-11 from recombinant human adenosine receptor A3 expressed in CHO cell membranes
T13 sequence (P0DMS8 whole entry): T12 sequence (whole entry)

[18] = Solubility of compound in water at 20 degC by UV-spectroscopic analysis; assay type: physicochemical
Procedure, shortened: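 Suspensions were boiled 5 min, left overnight at 20 °C, and filtered. Filtrates were diluted 10-80-fold in MeOH and read by UV in MeOH/H2O (90% v/v). Concentration came from standard curves of seven concentrations from 10^-3 to 10^-1 mg/mL, using linear regression of two neighbouring points and multiplying by the dilution.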

Cn1c(=O)c2c(nc3n2CCCN3CCc2ccc(O)cc2)n(C)c1=O
Kb [1]: 2220 nM

CCCn1c(=O)c2c(nc3n2CCCN3c2ccc(OCCN3CCCC3)cc2)n(CCC)c1=O
Ki [2]: 175 nM | inhibition [3]: 53% | Ki [4]: > 1000 nM | inhibition [5]: 28% | Ki [6]: > 1000 nM | inhibition [7]: 4% | Ki [8]: > 1000 nM | inhibition [9]: 10% | Ki [10]: 1990 nM | inhibition [11]: 22% | Ki [12]: 2380 nM | inhibition [13]: 10% | Ki [14]: > 1000 nM | inhibition [15]: 10% | inhibition [16]: 20% | Ki [17]: > 1000 nM

CCn1c(=O)c2c(nc3n2CCCN3CCc2ccc(O)cc2)n(CC)c1=O
inhibition [3]: 14% | Ki [4]: 271 nM | inhibition [5]: 80% | inhibition [7]: 14% | inhibition [9]: 19% | Ki [10]: 2020 nM | inhibition [11]: 20% | Ki [12]: 2180 nM | inhibition [13]: 30% | Ki [14]: > 500 nM | inhibition [15]: 42%

CCCn1c(=O)c2c(nc3n2CCCN3c2ccc(OCCN(CC)CC)cc2)n(CCC)c1=O
Ki [2]: 567 nM | inhibition [3]: 30% | Ki [4]: 1790 nM | inhibition [5]: 51% | Ki [14]: > 1000 nM | inhibition [15]: 22% | inhibition [16]: 20% | solubility [18]: 260 µg/mL (≈ 539 µM) | Ki [17]: > 1000 nM

CCCCn1c(=O)c2c(nc3n2CCCN3c2ccc(OCCN3CCCC3)cc2)n(CCCC)c1=O
Ki [2]: 72 nM | inhibition [3]: 69% | Ki [4]: 989 nM | inhibition [5]: 49% | Ki [6]: > 1000 nM | inhibition [7]: 15% | Ki [8]: > 1000 nM | inhibition [9]: 20% | Ki [10]: 658 nM | inhibition [11]: 41% | Ki [12]: 666 nM | inhibition [13]: 68% | Ki [14]: > 1000 nM | inhibition [15]: 34% | inhibition [16]: 48%

CCCCn1c(=O)c2c(nc3n2CCCN3c2ccc(OCCN3CCCCC3)cc2)n(CCCC)c1=O
Ki [2]: 127 nM | inhibition [3]: 65% | Ki [4]: 1480 nM | inhibition [5]: 49% | Ki [6]: > 1000 nM | inhibition [7]: 9% | Ki [8]: > 1000 nM | inhibition [9]: 20% | Ki [10]: 713 nM | inhibition [11]: 42% | Ki [12]: 921 nM | inhibition [13]: 53% | Ki [14]: > 1000 nM | inhibition [15]: 41% | inhibition [16]: 48%
